Reference: ChEMBL document CHEMBL1152689, “Synthesis, tautomerism, and antimicrobial, anti-HCV, anti-SSPE, antioxidant, and antitumor activities of arylazobenzosuberones” (Bioorg Med Chem, 2009)
pIC50: −log10 of the molar value. ≈ marks a conversion by molar mass, not a printed value. Calls of active or inactive are those of the source. No cut-off for these calls is given here.

Tests used:
[1] = tested on: Candida albicans; assay: Antimicrobial activity against Candida albicans at 2.5 ug/mL by agar diffusion method; assay type: functional; details: read-out: IZ
[2] = tested on: Bacillus subtilis; assay: Antimicrobial activity against Bacillus subtilis at 1.25 ug/mL by agar diffusion method; assay type: functional; details: read-out: IZ
[3] = tested on: Pseudomonas aeruginosa; assay: Antimicrobial activity against Pseudomonas aeruginosa at 5 ug/mL by agar diffusion method; assay type: functional; details: read-out: IZ
[4] = tested on: Pseudomonas aeruginosa; assay: Antimicrobial activity against Pseudomonas aeruginosa at 2.5 ug/mL by agar diffusion method; assay type: functional; details: read-out: IZ
[5] = tested on: Radical scavenging activity; assay: Antioxidant activity assessed as DPPH free radical scavenging activity by measuring reduction in DPPH absorbance by ELISA relative to untreated control; assay type: functional; design: concentration or dose not given beside the values
In short: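 Test compounds dissolved in DMSO, ascorbic acid standard in water, both serially diluted. 10 µl sample added to 90 µl of 100 µM DPPH in methanol and kept in the dark at 37 °C for 30 min. Absorbance read at 515 nm. Blank is DMSO plus DPPH. % reduction = (A_B − A_A)/A_B × 100. Run in triplicate.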

[6] = tested on: Penicillium italicum; assay: Antimicrobial activity against Penicillium italicum at 5 ug/mL by agar diffusion method; assay type: functional; details: read-out: IZ
[7] = tested on: Syncephalastrum racemosum; assay: Antimicrobial activity against Syncephalastrum racemosum at 1.25 ug/mL by agar diffusion method; assay type: functional; details: read-out: IZ
[8] = tested on: Escherichia coli; assay: Antimicrobial activity against Escherichia coli at 1.25 ug/mL by agar diffusion method; assay type: functional; details: read-out: IZ
[9] = tested on: Aspergillus fumigatus; assay: Antimicrobial activity against Aspergillus fumigatus at 2.5 ug/mL by agar diffusion method; assay type: functional; details: read-out: IZ
[10] = tested on: Candida albicans; assay: Antimicrobial activity against Candida albicans at 1.25 ug/mL by agar diffusion method; assay type: functional; details: read-out: IZ
[11] = tested on: Staphylococcus aureus; assay: Antimicrobial activity against Staphylococcus aureus at 1.25 ug/mL by agar diffusion method; assay type: functional; details: read-out: IZ
[12] = tested on: Penicillium italicum; assay: Antimicrobial activity against Penicillium italicum at 1.25 ug/mL by agar diffusion method; assay type: functional; details: read-out: IZ
[13] = tested on: Escherichia coli; assay: Antimicrobial activity against Escherichia coli at 2.5 ug/mL by agar diffusion method; assay type: functional; details: read-out: IZ
[14] = tested on: Staphylococcus aureus; assay: Antimicrobial activity against Staphylococcus aureus at 5 ug/mL by agar diffusion method; assay type: functional; details: read-out: IZ
[15] = target: DNA topoisomerase 2-alpha (Mus musculus) (UniProt Q01320); assay: Inhibition of topoisomerase 2 from mouse P388 cells assessed as relaxation of pBR322 DNA by agarose gel electrophoresis relative to etoposide; assay type: cell-based
In short: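 Topoisomerase II purified from P388 cells. One unit relaxes 0.125 µg supercoiled pBR322 DNA, incubated with or without inhibitor at 30 °C for 1 h in 50 mM Tris-HCl pH 8.0, 100 mM KCl, 10 mM MgCl2, 0.5 mM DTT, 1 mM ATP and 30 µg/ml BSA. Products run on 0.7% agarose in TBE, stained with ethidium bromide and imaged under UV.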

[16] = tested on: Staphylococcus aureus; assay: Antimicrobial activity against Staphylococcus aureus at 2.5 ug/mL by agar diffusion method; assay type: functional; details: read-out: IZ
[17] = tested on: Syncephalastrum racemosum; assay: Antimicrobial activity against Syncephalastrum racemosum at 5 ug/mL by agar diffusion method; assay type: functional; details: read-out: IZ
[18] = tested on: Candida albicans; assay: Antimicrobial activity against Candida albicans at 5 ug/mL by agar diffusion method; assay type: functional; details: read-out: IZ
[19] = tested on: Penicillium italicum; assay: Antimicrobial activity against Penicillium italicum at 2.5 ug/mL by agar diffusion method; assay type: functional; details: read-out: IZ
[20] = tested on: MC-38; assay: Antitumor activity against mouse Colon 38 cells implanted in iv dosed C57BL/6 mouse administered as single dose; assay type: functional, organism-based
In short: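 Female C57BL/6 mice, 6 weeks old, given about 30 mg Colon 38 tumor tissue s.c. in the flank. Randomized into groups of n = 5 when tumors reached about 300 mm3 (day 1). Compound in 5% glucose given as a single iv tail-vein dose on day 1; controls received 5% glucose. Tumor volume = (length × width²)/2 and body weight tracked.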

[21] = tested on: Aspergillus fumigatus; assay: Antimicrobial activity against Aspergillus fumigatus at 1.25 ug/mL by agar diffusion method; assay type: functional; details: read-out: IZ
[22] = tested on: Syncephalastrum racemosum; assay: Antimicrobial activity against Syncephalastrum racemosum at 2.5 ug/mL by agar diffusion method; assay type: functional; details: read-out: IZ
[23] = Antioxidant activity assessed as inhibition of peroxynitrite-mediated 3-nitrotyrosine formation by HPLC; assay type: functional
In short: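 Tyrosine and peroxynitrite, each 100 µM, reacted with compound at 0–300 µM in 100 mM phosphate buffer pH 7.4 at 37 °C for 15 min. Peroxynitrite made from acidified H2O2 plus KNO2, quenched with NaOH, and kept on ice no longer than 30 min before use.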

[24] = tested on: Bacillus subtilis; assay: Antimicrobial activity against Bacillus subtilis by agar diffusion method; assay type: functional
In short: (§1)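 Agar diffusion on plates against bacteria and fungi. MIC taken as the lowest concentration giving no visible growth on the plate.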

[25] = target: T1, DNA topoisomerase 1 (Homo sapiens) (UniProt P11387); assay: Inhibition of topoisomerase 1 relative to etoposide
T1 sequence (whole entry): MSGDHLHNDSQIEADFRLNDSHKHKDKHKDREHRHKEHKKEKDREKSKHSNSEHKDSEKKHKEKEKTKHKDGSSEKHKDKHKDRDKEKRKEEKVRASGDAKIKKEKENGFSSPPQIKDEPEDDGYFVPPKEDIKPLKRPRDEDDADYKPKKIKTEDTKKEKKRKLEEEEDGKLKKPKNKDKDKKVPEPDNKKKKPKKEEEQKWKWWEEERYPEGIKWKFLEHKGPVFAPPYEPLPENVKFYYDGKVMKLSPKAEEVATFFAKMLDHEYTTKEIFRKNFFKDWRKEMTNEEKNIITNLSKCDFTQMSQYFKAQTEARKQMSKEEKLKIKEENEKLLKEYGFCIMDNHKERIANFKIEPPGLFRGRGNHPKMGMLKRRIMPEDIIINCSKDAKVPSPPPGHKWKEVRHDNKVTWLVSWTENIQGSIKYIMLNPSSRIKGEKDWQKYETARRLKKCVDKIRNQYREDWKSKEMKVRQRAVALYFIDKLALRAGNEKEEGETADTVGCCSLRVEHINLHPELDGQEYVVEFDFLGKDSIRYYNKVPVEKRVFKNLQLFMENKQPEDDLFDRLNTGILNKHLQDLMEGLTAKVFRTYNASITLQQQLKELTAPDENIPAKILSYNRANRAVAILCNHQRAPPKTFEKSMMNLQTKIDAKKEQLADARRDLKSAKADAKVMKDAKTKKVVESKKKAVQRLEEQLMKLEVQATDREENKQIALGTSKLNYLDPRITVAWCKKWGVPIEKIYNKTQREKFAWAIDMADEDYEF

[26] = tested on: Aspergillus fumigatus; assay: Antimicrobial activity against Aspergillus fumigatus by agar diffusion method; assay type: functional; in short: as §1
[27] = tested on: Staphylococcus aureus; assay: Antimicrobial activity against Staphylococcus aureus by agar diffusion method; assay type: functional; in short: as §1
[28] = tested on: Candida albicans; assay: Antimicrobial activity against Candida albicans by agar diffusion method; assay type: functional; in short: as §1
[29] = tested on: Measles morbillivirus; assay: Antiviral activity against Measles virus infected in intracranially dosed hamster assessed as inhibition of subacute sclerosing panencephalitis; assay type: functional
In short: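 Hamsters under ether anesthesia injected intracranially, into the subarachnoid space at 2 mm depth, at 5, 10 and 20 mg/kg/day for 10 days. Four animals per group sacrificed on days 1–20. Brains homogenized in PBS and centrifuged, supernatant deproteinized with ethanol, then MIC in brain tissue determined by HPLC and bioassay.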

[30] = tested on: Hepatitis C virus; assay: Antiviral activity against HCV by cell based replicon assay; assay type: functional, Hepacivirus hominis
In short: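 HCV replicon cells plated at 1×10^4 per well. Next day incubated at 37 °C with serially diluted compound in DMEM with 2% FBS and 0.5% DMSO. HCV RNA copy number measured by quantitative RT-PCR on total cellular RNA. Each point is the average of five replicates. Cytotoxicity measured by MTS in parallel.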

[31] = tested on: Pseudomonas aeruginosa; assay: Antimicrobial activity against Pseudomonas aeruginosa at 1.25 ug/mL by agar diffusion method; assay type: functional; details: read-out: IZ
[32] = tested on: Bacillus subtilis; assay: Antimicrobial activity against Bacillus subtilis at 2.5 ug/mL by agar diffusion method; assay type: functional; details: read-out: IZ
[33] = tested on: Escherichia coli; assay: Antimicrobial activity against Escherichia coli at 5 ug/mL by agar diffusion method; assay type: functional; details: read-out: IZ
[34] = tested on: Aspergillus fumigatus; assay: Antimicrobial activity against Aspergillus fumigatus at 5 ug/mL by agar diffusion method; assay type: functional; details: read-out: IZ
[35] = tested on: Bacillus subtilis; assay: Antimicrobial activity against Bacillus subtilis at 5 ug/mL by agar diffusion method; assay type: functional; details: read-out: IZ
[36] = tested on: Syncephalastrum racemosum; assay: Antimicrobial activity against Syncephalastrum racemosum by agar diffusion method; assay type: functional; in short: as §1
[37] = tested on: Penicillium italicum; assay: Antimicrobial activity against Penicillium italicum by agar diffusion method; assay type: functional; in short: as §1
[38] = tested on: Escherichia coli; assay: Antimicrobial activity against Escherichia coli by agar diffusion method; assay type: functional; in short: as §1

DNA topoisomerase 2-alpha (Mus musculus), sequence (Q01320 whole entry): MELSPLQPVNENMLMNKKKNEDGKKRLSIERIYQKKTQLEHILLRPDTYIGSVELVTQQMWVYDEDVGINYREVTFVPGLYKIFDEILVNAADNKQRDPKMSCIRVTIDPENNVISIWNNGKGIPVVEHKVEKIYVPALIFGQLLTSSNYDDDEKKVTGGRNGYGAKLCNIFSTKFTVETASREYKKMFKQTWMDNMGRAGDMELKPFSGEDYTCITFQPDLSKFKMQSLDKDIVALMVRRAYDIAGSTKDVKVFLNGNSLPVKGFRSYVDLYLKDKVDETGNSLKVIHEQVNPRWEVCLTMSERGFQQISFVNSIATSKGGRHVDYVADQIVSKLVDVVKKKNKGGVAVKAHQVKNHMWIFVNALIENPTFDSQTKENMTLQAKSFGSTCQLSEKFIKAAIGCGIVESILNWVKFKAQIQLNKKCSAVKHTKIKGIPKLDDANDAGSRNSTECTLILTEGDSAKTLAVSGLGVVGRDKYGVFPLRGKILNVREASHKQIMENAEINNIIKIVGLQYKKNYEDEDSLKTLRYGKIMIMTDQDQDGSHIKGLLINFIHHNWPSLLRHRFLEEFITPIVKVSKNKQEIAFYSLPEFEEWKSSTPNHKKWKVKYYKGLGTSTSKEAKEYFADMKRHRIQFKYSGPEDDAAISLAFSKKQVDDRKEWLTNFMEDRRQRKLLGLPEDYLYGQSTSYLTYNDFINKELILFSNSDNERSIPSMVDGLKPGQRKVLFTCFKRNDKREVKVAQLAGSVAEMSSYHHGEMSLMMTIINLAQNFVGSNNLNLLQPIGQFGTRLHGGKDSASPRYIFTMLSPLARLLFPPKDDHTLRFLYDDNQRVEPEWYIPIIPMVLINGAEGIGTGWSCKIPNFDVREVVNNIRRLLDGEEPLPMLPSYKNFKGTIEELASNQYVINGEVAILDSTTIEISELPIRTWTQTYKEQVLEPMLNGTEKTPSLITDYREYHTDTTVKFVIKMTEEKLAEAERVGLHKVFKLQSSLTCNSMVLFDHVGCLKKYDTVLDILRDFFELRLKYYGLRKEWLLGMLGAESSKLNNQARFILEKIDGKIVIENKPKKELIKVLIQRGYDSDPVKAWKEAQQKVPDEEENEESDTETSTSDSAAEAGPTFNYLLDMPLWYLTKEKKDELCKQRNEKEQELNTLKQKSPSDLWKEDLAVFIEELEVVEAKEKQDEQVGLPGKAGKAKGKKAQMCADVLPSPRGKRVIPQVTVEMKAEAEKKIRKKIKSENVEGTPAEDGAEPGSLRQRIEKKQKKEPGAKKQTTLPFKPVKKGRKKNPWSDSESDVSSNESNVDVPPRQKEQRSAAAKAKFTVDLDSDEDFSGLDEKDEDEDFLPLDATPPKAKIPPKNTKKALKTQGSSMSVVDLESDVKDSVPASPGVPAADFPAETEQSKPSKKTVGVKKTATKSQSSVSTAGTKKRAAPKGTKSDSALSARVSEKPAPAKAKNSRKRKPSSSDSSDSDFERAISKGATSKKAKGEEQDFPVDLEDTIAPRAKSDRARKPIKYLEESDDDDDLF

Ratio [15] | SMILES | zone of inhibition at 2.5 µg/mL [1] | zone of inhibition at 1.25 µg/mL [2] | zone of inhibition at 5 µg/mL [3] | zone of inhibition at 2.5 µg/mL [4] | Activity [5] | zone of inhibition at 5 µg/mL [6] | zone of inhibition at 1.25 µg/mL [7] | zone of inhibition at 1.25 µg/mL [8] | zone of inhibition at 2.5 µg/mL [9] | zone of inhibition at 1.25 µg/mL [10] | zone of inhibition at 1.25 µg/mL [11] | zone of inhibition at 1.25 µg/mL [12] | zone of inhibition at 2.5 µg/mL [13] | zone of inhibition at 5 µg/mL [14] | zone of inhibition at 2.5 µg/mL [16] | zone of inhibition at 5 µg/mL [17] | zone of inhibition at 5 µg/mL [18] | zone of inhibition at 2.5 µg/mL [19] | Activity [20] | also measured
4.27 | Cc1ccc(N/N=C2\CCCc3ccccc3C2=O)cc1 | 6 mm | 4 mm | 0 mm | 0 mm | 80.1% | 0 mm | 7 mm | 0 mm | 13 mm | 2 mm | 5 mm | 0 mm | 0 mm | 12 mm | 8 mm | 18 mm | 14 mm | 0 mm | Active | zone of inhibition at 1.25 µg/mL [21]: 9 mm; zone of inhibition at 2.5 µg/mL [22]: 12 mm; pIC50 [23]: 4.25; MIC [24]: 0.625 µg/mL (≈ 2.25 µM); Ratio [25]: 4.2; MIC [26]: 0.313 µg/mL (≈ 1.12 µM); MIC [27]: 0.625 µg/mL (≈ 2.25 µM); MIC [28]: 1.25 µg/mL (≈ 4.49 µM); MIC [29]: 7.06 µg/mL (≈ 25.4 µM); MIC [30]: 1.14 µg/mL (≈ 4.1 µM); zone of inhibition at 1.25 µg/mL [31]: 0 mm; zone of inhibition at 2.5 µg/mL [32]: 6 mm; zone of inhibition at 5 µg/mL [33]: 7 mm; zone of inhibition at 5 µg/mL [34]: 22 mm; zone of inhibition at 5 µg/mL [35]: 16 mm; MIC [36]: 0.625 µg/mL (≈ 2.25 µM)
4.66 | Cc1cccc(N/N=C2\CCCc3ccccc3C2=O)c1 | 6 mm | 8 mm | 0 mm | 0 mm | 83.1% | 14 mm | 8 mm | 0 mm | 14 mm | 2 mm | 5 mm | 3 mm | 6 mm | 12 mm | 8 mm | 19 mm | 9 mm | 6 mm | Active | MIC [37]: 1.25 µg/mL (≈ 4.49 µM); MIC [38]: 2.5 µg/mL (≈ 8.98 µM); zone of inhibition at 1.25 µg/mL [21]: 9 mm; zone of inhibition at 2.5 µg/mL [22]: 12 mm; pIC50 [23]: 4.26; MIC [24]: 0.313 µg/mL (≈ 1.12 µM); Ratio [25]: 4.46; MIC [26]: 0.313 µg/mL (≈ 1.12 µM); MIC [27]: 0.625 µg/mL (≈ 2.25 µM); MIC [28]: 1.25 µg/mL (≈ 4.49 µM); MIC [29]: 6.01 µg/mL (≈ 21.6 µM); MIC [30]: 1.02 µg/mL (≈ 3.67 µM); zone of inhibition at 1.25 µg/mL [31]: 0 mm; zone of inhibition at 2.5 µg/mL [32]: 10 mm; zone of inhibition at 5 µg/mL [33]: 12 mm; zone of inhibition at 5 µg/mL [34]: 22 mm; zone of inhibition at 5 µg/mL [35]: 15 mm; MIC [36]: 0.313 µg/mL (≈ 1.12 µM)
